Measurements: PubChem BioAssay AID1267 (The Scripps Research Institute Molecular Screening Center, 2008)
About 770 (64%) of roughly 1,200 compounds were called active.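 Rule for the calls: active = percent activation of the STAT3 luciferase reporter above a set limit taken from the earlier primary screen (cut at about 130% in these data); inactive = the rest.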 The set was probably picked from earlier hits. A selection follows.

Assay: STAT3 reporter potentiators, retest of hits, confirmation, U3A cells, luciferase, luminescence (AID 1267);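 note: 0% = background signal of medium plus substrate and 100% = median of IL-6 with DMSO wells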
Conditions: IL-6 potentiation, at 5.7 µM, stronger effect = higher value
Outline: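 Material: U3A STAT3::luc reporter cells; probe or stimulus: IL-6 stimulus at 33 ng/mL final; schedule: compound 1 h and IL-6 6 h, 37 °C; signal: luciferase reporter luminescence; evaluation: % potentiation versus median IL-6 plus DMSO wells, background-subtracted; controls: IL-6 + DMSO high control, media-only background; repeats: three replicates per compound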
For `CCC/C(=N\O)c1c[nH]c2ccccc12`, the potentiation (% of control) was 143% (active).
In the case of `COc1cc(-n2c(=S)[nH]c3ccc(C)cc3c2=O)c(Cl)cc1Cl`, the potentiation (% of control) is reported as 129% (inactive).
